Screening results (PubChem BioAssay)
LANA-H2A inh = blocks KSHV LANA binding to histone H2A/H2B; Q9QR71; cell-free LANA-H2A/H2B peptide, fluorescence polarization; inhibition, % (concentration not given with the values); hit rate 0.6% among 320,000; AID 2629; in the data active = inhibition mostly above about 10%, no sharp cut-off; inactive = mostly below about 6.7%
MEX-5 binding = C. elegans MEX-5 TCR-2 RNA binding activity; MEX-5/FITC-TCR2 RNA binding, fluorescence polarization; stronger effect = lower value; activity score (negative = inhibition of binding), % at 10 µM; hit rate 0.38% among 300,000;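 active = inhibition past about -25% in most replicates, and total fluorescence under double the plate's negative control median, limit read from the data; inconclusive = replicates evenly split on the limit, or fluorescence at least double controls; inactive = too little inhibition in most replicates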
Target sequence (Q9XUB2 whole entry, looked up): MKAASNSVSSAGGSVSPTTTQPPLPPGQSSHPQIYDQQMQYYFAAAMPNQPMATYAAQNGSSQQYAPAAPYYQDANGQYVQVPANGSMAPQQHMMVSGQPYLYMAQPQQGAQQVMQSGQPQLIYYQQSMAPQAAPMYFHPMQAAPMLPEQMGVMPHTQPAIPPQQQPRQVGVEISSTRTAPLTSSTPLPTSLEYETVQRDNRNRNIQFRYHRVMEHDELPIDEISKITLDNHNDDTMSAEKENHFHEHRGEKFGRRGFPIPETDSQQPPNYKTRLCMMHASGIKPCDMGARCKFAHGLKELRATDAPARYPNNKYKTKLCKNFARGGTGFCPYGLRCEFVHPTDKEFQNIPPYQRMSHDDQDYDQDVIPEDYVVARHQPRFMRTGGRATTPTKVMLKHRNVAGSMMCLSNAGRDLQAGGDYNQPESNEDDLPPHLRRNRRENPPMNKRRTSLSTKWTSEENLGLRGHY
RanGTP-Imp inh = disruptors of Ran-importin-beta complex formation – biochemical, FRET, CFP-Ran, YFP-importin-beta, homogeneous, primary screen. cell-free CFP-Ran/YFP-importin-beta FRET ratio. inhibition, % (no concentration beside the values). hit rate 1.1% among 300,000. AID 2216;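 active = more than half of the replicate wells show a fall in the fluorescence ratio signal beyond about 16%, limit read from the data, passing the limit was not always enough; inconclusive = exactly half of the replicate wells pass the set limit; inactive = fewer than half of replicates pass the limit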
EBV gp42 inh = blocks Epstein-Barr virus glycoprotein 42 binding; Fluorescence polarization binding assay, mP read-out; Q1HVG2; inhibition, % (tested at 21.74 µM); hit rate 0.42% among 220,000; in the data active = inhibition above about 50%
Runt-CBFb FRET = inhibitors of human RUNX1 Runt domain binding to CBFb; Cerulean-Runt/Venus-CBFb FRET ratio 530/480, 1 h; inhibition, % at 20 µM; hit rate 0.46% among 220,000; AID 1496;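 active = inhibition over about 50% at 20 µM in the single-dose screen, limit read from the data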
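Measured by: fluorescence energy transfer, 422 nm excitation, 530/480 nm emission; test system: Cerulean-tagged RUNX1 Runt domain (FRET donor) fusion protein; buffer or medium: Tris pH 7.5 buffer with BSA; compound: one dose, 20 µM compound, 1% DMSO; times: two 1 h room-temperature incubations shielded from light; benchmarks: unlabeled CBFb 5 µM, positive control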
Runt-SMMHC FRET = blocks binding of human RUNX1 Runt domain to CBFb-SMMHC. Q01196+Q13951. Cerulean-Runt/Venus-CBFb-SMMHC FRET ratio 530/480, 1 h. inhibition, % at 20 µM. hit rate 0.74% among 220,000. AID 1434;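 active = mean inhibition across duplicate retests at 20 µM reaching about 50%, limit read from the data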;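 also: inhibitors lower the FRET ratio by blocking Runt binding to CBFb-SMMHC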
Numbers stand for hits; 0 = inactive; ? = inconclusive; - = not tested or not shown; + = active, no number. Hits are enriched below; roughly 2.4% of the tested compounds scored in any of these assays.

SMILES | LANA-H2A inh | MEX-5 binding | RanGTP-Imp inh | EBV gp42 inh | Runt-CBFb FRET | Runt-SMMHC FRET
CCCCOc1ccc(C2OC34CCCCC3C(C#N)(C#N)C2(C#N)C(=N)O4)cc1 (stereo not drawn) | 0 | - | 0 | 0 | 0 | 0
COc1cccc(C(C)NC(=O)Nc2ccccc2Cl)c1 (stereo not drawn) | 14.6 | 0 | 0 | 0 | 0 | 0
Cc1ccc2c(=O)n3c(nc2c1)C(CC(C)C)NC(=O)c1ccc(Cl)cc1-3 (stereo not drawn) | 0 | - | - | - | - | -
Cc1ccc(CN2C(=O)N/C(=C\c3ccc(-c4ccc(C(=O)O)cc4C)o3)C2=O)cc1 | 0 | - | - | 0 | 110.3 | 84.0
COc1ccc(N/C=C/c2nc(SC)nnc2C)cc1 | 0 | 0 | 0 | 0 | 0 | 0
Cc1cc(NS(=O)(=O)c2ccc(Nc3nc(-c4sc(N)nc4C)cs3)cc2)no1 | 0 | -29.0 | 0 | 0 | 0 | 0
O=c1c(O)c(-c2cccs2)oc2ccccc12 | 0 | 0 | 93.4 | 0 | 0 | 78.7
CCCn1nc(NC(=O)c2ccccn2)c2cc3cc(C)ccc3nc21 | 0 | 0 | 103 | 0 | 0 | 94
Cc1c2c(n3c(nc4ccccc43)c1C#N)N(c1ccccc1)CC2 | - | - | - | 0 | 0 | 79
COc1ccc(OC)c(CCNC(=O)c2ccc(NC3=NC4CS(=O)(=O)CC4S3)cc2)c1 (stereo not drawn) | 0 | 0 | 0 | - | - | -
CCOc1cc(C2C3=C(CC(C)(C)CC3=O)N(CCOC)C3=C2C(=O)CC(C)(C)C3)ccc1O | 0 | 0 | 0 | - | - | -
O=C1c2ccc(-c3ccc4c(c3)C(=O)N(CCO)C4=O)cc2C(=O)N1CCO | 0 | 0 | 0 | 0 | 0 | 0
CC(C)(C)C(=O)Nc1sc2c(c1C#N)CCN(Cc1ccccc1)C2 | 0 | 0 | 150 | - | - | -
Cc1cccn2c(=O)c3cc(C(=O)NC4CCS(=O)(=O)C4)n(Cc4ccccc4)c3nc12 (stereo not drawn) | 0 | 0 | ? | - | - | -
CCCCC1=CC2=C(c3ccco3)C(=O)C(C)(OC(=O)c3ccc(OC)cc3)C(=O)C2=CN1c1ccc(OC)cc1 (stereo not drawn) | 0 | 0 | 0 | 0 | 0 | 0
CCc1oc(C(=O)O)cc1CN(CC)CC | 0 | 0 | ? | 0 | 0 | 0
Cc1cccn2c(=O)c3cc(S(=O)(=O)c4ccccc4)c(=N)n(Cc4cccnc4)c3nc12 | 0 | -31 | 139 | - | - | -
Cc1cc(=O)oc2cc(Nc3ccccc3)ccc12 | - | 0 | 0 | 0 | 0 | 0
CCOC(=O)c1c(NC(=O)c2ccccc2Cl)sc2c1CCc1ccccc1-2 | 0 | 0 | 0 | 0 | 0 | 0
CC(C)Oc1ccc(-c2nn(-c3ccccc3)cc2/C=c2\sc3ncnn3c2=O)cc1 | 0 | - | - | 75 | 0 | 0
COC(=O)Cn1c2ccccc2c2nc3ccccc3nc21 | 0 | 0 | 0 | - | - | -
CN1C2=C(C(=O)CC(C)(C)C2)C(c2cccs2)C2=C1CC(C)(C)CC2=O | 0 | 0 | 61 | - | - | -
C/C(=N\NC(=O)CC(C)C)c1ccc(N2CCCCC2)cc1 | 0 | 0 | 0 | 0 | 0 | 0
CCOc1ccc(NC2=CC(=O)CC(c3ccco3)C2)cc1 (stereo not drawn) | 0 | 0 | 0 | 0 | 0 | 0
C=CCn1c(O)c(N=O)c2ccccc21 | 0 | 0 | 0 | 0 | 0 | 0
SMILES | LANA-H2A inh | MEX-5 binding | RanGTP-Imp inh | EBV gp42 inh | Runt-CBFb FRET | Runt-SMMHC FRET
CCn1nc(C)cc1Nc1ccccc1 | 0 | 0 | 37 | 0 | 0 | 0
Cc1ccc(C(=O)NCc2ccccc2CN2CCCC2)cc1S(=O)(=O)N1CCOCC1 | 0 | - | - | - | - | -
Cc1cc(/C=N/NC(=O)Cn2c3ccccc3c(=O)c3ccccc32)c(C)n1-c1ccc(Cl)cc1 | - | 0 | - | 0 | 101.2 | -
O=c1c(Cc2ccc(Cl)cc2)c(O)ccn1Cc1cccs1 | 0 | 0 | 0 | 0 | 0 | 0
CCn1nc(NC(=O)C2CCCO2)c2cc3cc(C)ccc3nc21 (stereo not drawn) | 0 | 0 | 44.1 | 0 | 0 | 0
NC(=O)C1CCN(C(=S)c2ccc(-c3ccc(Br)cc3)o2)CC1 | 14 | 0 | 0 | 0 | 0 | 0
Cc1ccc(C)c(C(=O)COC(=O)CCCC(=O)Nc2cc(C(F)(F)F)ccc2Cl)c1 | 12 | 0 | 0 | 0 | 0 | 0
NNc1nc(-c2ccccc2)c2cc(Br)ccc2n1 | 0 | 0 | 0 | - | - | -
COc1ccc(C(=S)N2CCOCC2)cc1OC(=O)c1ccccc1Cl | 0 | 0 | 0 | - | - | -
O=C(Cc1cccc(NC(=O)C2CCCN(C(=O)C3CCC3)C2)c1)Nc1cccc(C(=O)N2CCCC2)c1 (stereo not drawn) | 0 | - | - | - | - | -
Cc1ccccc1C(=O)Nc1ccc(S(=O)(=O)N2CCOCC2)cc1 | 0 | 0 | 0 | - | - | -
COC(=O)[C@@H](NC(=O)NCCC1=CCCCC1)C(C)C | 0 | 0 | 0 | 0 | 0 | 0
Cc1ccc(NS(=O)(=O)c2ccc(NC(=O)c3cccs3)cc2)cc1 | 0 | 0 | 0 | 0 | 0 | 0
Cc1nonc1OCCNCCNc1ccccc1[N+](=O)[O-] | 24 | 0 | 0 | 0 | 0 | 0
CCN1CCc2c(sc(NC(=O)c3cc4ccccc4cc3OC)c2C(N)=O)C1 | 0 | 0 | - | - | - | -
CC(/C=N/NC(=O)c1cccs1)=C\c1ccco1 | 0 | 0 | 20.4 | 0 | 0 | 0
CC(C)C(c1nnnn1Cc1ccc(F)cc1)N1CCC(C(N)=O)CC1 (stereo not drawn) | 39 | 0 | 0 | 0 | 0 | 0
Cc1ccoc1C(=O)NCCNc1ccc(Cl)cc1[N+](=O)[O-] | 0 | 0 | 0 | 0 | 0 | 0
Cn1cccc1/C=C1\SC(=S)N(NC(=O)c2ccccc2)C1=O | + | - | - | 0 | 0 | 0
CCC(C)(C)n1nnnc1C(c1cc2ccc(OC)cc2[nH]c1=O)N1CCc2ccccc2C1 (stereo not drawn) | 0 | 0 | 16.1 | 0 | 0 | 0
Nc1c(C(=O)NCCN2CCOCC2)c2nc3ccccc3nc2n1-c1ccc2c(c1)OCO2 | 0 | 0 | 0 | 0 | 0 | 0
CCOc1ccc(C(=O)NC(C(=O)NCCc2ccc(S(N)(=O)=O)cc2)C(C)C)cc1 (stereo not drawn) | 14 | 0 | 0 | - | - | -
COc1ccccc1N1CCN(C(=O)CCC(=O)Nc2nnc(CC(C)C)s2)CC1 | 0 | 0 | 0 | - | - | -
